Measured values published in ChEMBL document CHEMBL2413015, “Synthesis, evaluation and molecular dynamics study of some new 4-aminopyridine semicarbazones as an antiamnesic and cognition enhancing agents” (Bioorg Med Chem, 2013).
pIC50, pKi: −log10 of the molar value.

Key:
Cholinesterase [1] = biological target: T1, Cholinesterase (Homo sapiens, UniProt P06276); assay: Non competitive inhibition of human serum BChE using butyrylthiocholine iodide as substrate by Lineweaver-Burk plot analysis
Summary of the method: (§1)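 Ellman assay in phosphate buffer pH 8 with a fixed amount of cholinesterase. Thiocholine substrate was varied from below to above, but near, Km, with or without inhibitor. Inhibition type was assigned from Lineweaver–Burk plots.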

Rattus norvegicus [2] = assay: Cognitive enhancing effect in Charles Foster rat assessed as reversal of scopolamine-induced amnesia measured as transfer latency at 5 mg/kg, po for 8 days administered 1 hr prior to scopolamine-challenge on day 7 measured on day 8 by elevated plus maze test (reference value: 62.17 +/- 0.47 seconds); format: functional
Rattus norvegicus [3] = assay: Cognitive enhancing effect in po dosed Wistar rat assessed as reversal of learning impairment measured as transfer latency administered for 8 days by elevated plus maze test; format: functional, organism-based
Summary of the method: (§2)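 Oral dosing at 5 or 10 mg/kg for 8 days, suspended in 0.3% carboxymethyl cellulose; vehicle-treated controls. Transfer latency on elevated plus maze measured on first and second days of exposure (treatment days 7 and 8). Mean ± SEM, n = 6, one-way ANOVA versus vehicle control.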

Rattus norvegicus [4] = assay: Activity at AChE in Charles Foster rat hypothalamus assessed as substrate hydrolyzed per mg of protein at 10 mg/kg, po for 8 days by Ellman's method (reference value: 40.50 +/- 0.76 mol/min); format: functional
Rattus norvegicus [5] = assay: Cognitive enhancing effect in Charles Foster rat assessed as reversal of scopolamine-induced amnesia measured as transfer latency at 10 mg/kg, po for 8 days administered 1 hr prior to scopolamine-challenge on day 7 measured on day 8 by elevated plus maze test (reference value: 62.17 +/- 0.47 seconds); format: functional
Rattus norvegicus [6] = assay: Activity at AChE in Charles Foster rat hippocampus assessed as substrate hydrolyzed per mg of protein at 10 mg/kg, po for 8 days by Ellman's method (reference value: 47.50 +/- 0.84 mol/min); format: functional
Acetylcholinesterase [7] = biological target: T2, Acetylcholinesterase (Electrophorus electricus, UniProt O42275); assay: Inhibition of electric eel AChE using acetylthiocholine iodide as substrate preincubated for 20 mins prior to substrate addition by Ellman's method; conditions: for pIC50: read-out: IC50; for IC50: read-out: pIC50 (converted)
T2 sequence (O42275 whole entry): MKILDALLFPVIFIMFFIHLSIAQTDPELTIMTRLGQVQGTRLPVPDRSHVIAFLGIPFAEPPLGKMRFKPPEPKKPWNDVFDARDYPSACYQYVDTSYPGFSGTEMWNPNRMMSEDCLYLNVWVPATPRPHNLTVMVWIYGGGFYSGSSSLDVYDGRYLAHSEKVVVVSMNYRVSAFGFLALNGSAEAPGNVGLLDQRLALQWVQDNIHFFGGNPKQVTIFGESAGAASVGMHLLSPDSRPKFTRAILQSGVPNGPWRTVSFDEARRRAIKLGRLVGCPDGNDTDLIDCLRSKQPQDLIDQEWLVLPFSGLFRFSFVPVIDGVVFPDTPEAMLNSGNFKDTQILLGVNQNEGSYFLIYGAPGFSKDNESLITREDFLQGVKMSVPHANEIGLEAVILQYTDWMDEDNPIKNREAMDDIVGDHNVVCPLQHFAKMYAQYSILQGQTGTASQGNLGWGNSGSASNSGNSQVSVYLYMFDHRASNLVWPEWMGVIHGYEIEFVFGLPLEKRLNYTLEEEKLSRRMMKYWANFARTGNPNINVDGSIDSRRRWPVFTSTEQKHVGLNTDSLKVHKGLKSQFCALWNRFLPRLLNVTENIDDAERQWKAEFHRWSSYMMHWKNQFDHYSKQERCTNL

Rattus norvegicus [8] = assay: Cognitive enhancing effect in Charles Foster rat assessed as reversal of scopolamine-induced amnesia measured as transfer latency at 5 mg/kg, po for 8 days administered 1 hr prior to scopolamine-challenge on day 7 measured on same day by elevated plus maze test (reference value: 67.83 +/- 0.94 seconds); format: functional
Rattus norvegicus [9] = assay: Activity at AChE in Charles Foster rat prefrontal cortex assessed as substrate hydrolyzed per mg of protein at 5 mg/kg, po for 8 days by Ellman's method (reference value: 45.83 +/- 0.94 mol/min); format: functional
[10] = Selectivity ratio of IC50 for human serum BChE to IC50 for electric eel AChE
Summary of the method: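 Ratio of IC50 (BChE) to IC50 (AChE). Both came from Ellman assays at 0.1 M phosphate pH 8.0 and 0.02 unit/mL enzyme: AChE (stock in phosphate buffer) with acetylthiocholine, human serum BChE (stock in 0.1% gelatine) with butyrylthiocholine.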

Cholinesterase [11] = biological target: T1, Cholinesterase; assay: Inhibition of human serum BChE using butyrylthiocholine iodide as substrate preincubated for 20 mins prior to substrate addition by Ellman's method
Summary of the method: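 Human serum BChE was dissolved in 0.1% gelatine. The final mix held 0.1 M phosphate pH 8.0, DTNB, 0.02 unit/mL enzyme and butyrylthiocholine iodide. Five inhibitor concentrations spanning 20–80% inhibition were preincubated with enzyme for 20 min at 37 °C, then substrate was added. Rate was read at 412 nm over 5 min against an enzyme-free blank. Each point was run in triplicate, and IC50 was read graphically from log concentration–% inhibition curves.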

Rattus norvegicus [12] = assay: Cognitive enhancing effect in Wistar rat assessed as reversal of learning impairment measured as transfer latency at 5 mg/kg, po for 8 days measured on first day of test by elevated plus maze test (reference value: 70.846 +/- 0.76 seconds); format: functional; summary of the method: as §2
Rattus norvegicus [13] = assay: Cognitive enhancing effect in Wistar rat assessed as reversal of learning impairment measured as transfer latency at 5 mg/kg, po for 8 days measured on second day of test by elevated plus maze test (reference value: 66.824 +/- 0.47 seconds); format: functional; summary of the method: as §2
Rattus norvegicus [14] = assay: Cognitive enhancing effect in Wistar rat assessed as reversal of learning impairment measured as transfer latency at 10 mg/kg, po for 8 days measured on first day of test by elevated plus maze test (reference value: 70.846 +/- 0.76 seconds); format: functional; summary of the method: as §2
Rattus norvegicus [15] = assay: Activity at AChE in Charles Foster rat hippocampus assessed as substrate hydrolyzed per mg of protein at 5 mg/kg, po for 8 days by Ellman's method (reference value: 47.50 +/- 0.84 mol/min); format: functional
Rattus norvegicus [16] = assay: Toxicity in albino rat assessed as mortality upto 100 mg/kg after 30 mins to 48 hrs; format: organism-based; design: dose 100 mg/kg; conditions: in vivo
Summary of the method: (§3)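 Acute toxicity followed OECD guidelines. Nulliparous, non-pregnant female albino rats (120–150 g) were fasted overnight with water ad libitum. Graded oral doses up to 100 mg/kg were given in 0.3% carboxymethyl cellulose. Rats were observed continuously for 30 min, at 2 h and up to 48 h for behavioural or autonomic changes, tremors, convulsions, salivation, diarrhoea, sleep, lacrimation, cardiovascular signs, feeding and mortality.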

Rattus norvegicus [17] = assay: Cognitive enhancing effect in Charles Foster rat assessed as reversal of scopolamine-induced amnesia measured as transfer latency at 10 mg/kg, po for 8 days administered 1 hr prior to scopolamine-challenge on day 7 measured on same day by elevated plus maze test (reference value: 67.83 +/- 0.94 seconds); format: functional
Rattus norvegicus [18] = assay: Activity at AChE in Charles Foster rat hypothalamus assessed as substrate hydrolyzed per mg of protein at 5 mg/kg, po for 8 days by Ellman's method (reference value: 40.50 +/- 0.76 mol/min); format: functional
Rattus norvegicus [19] = assay: Toxicity in albino rat assessed as change in normal behavioral response upto 100 mg/kg after 30 mins to 48 hrs; format: organism-based; design: dose 100 mg/kg; conditions: in vivo; summary of the method: as §3
Rattus norvegicus [20] = assay: Cognitive enhancing effect in Wistar rat assessed as reversal of learning impairment measured as transfer latency at 10 mg/kg, po for 8 days measured on second day of test by elevated plus maze test (reference value: 66.824 +/- 0.47 seconds); format: functional; summary of the method: as §2
Rattus norvegicus [21] = assay: Activity at AChE in Charles Foster rat prefrontal cortex assessed as substrate hydrolyzed per mg of protein at 10 mg/kg, po for 8 days by Ellman's method (reference value: 45.83 +/- 0.94 mol/min); format: functional
Acetylcholinesterase [22] = biological target: T2, Acetylcholinesterase; assay: Competitive inhibition of electric eel AChE using acetylthiocholine iodide as substrate by Lineweaver-Burk plot analysis; summary of the method: as §1
Cholinesterase [23] = biological target: T1, Cholinesterase; assay: Competitive inhibition of human serum BChE using butyrylthiocholine iodide as substrate by Lineweaver-Burk plot analysis; summary of the method: as §1
Acetylcholinesterase [24] = biological target: T2, Acetylcholinesterase; assay: Non competitive inhibition of electric eel AChE using acetylthiocholine iodide as substrate by Lineweaver-Burk plot analysis

T1 sequence (P06276 whole entry): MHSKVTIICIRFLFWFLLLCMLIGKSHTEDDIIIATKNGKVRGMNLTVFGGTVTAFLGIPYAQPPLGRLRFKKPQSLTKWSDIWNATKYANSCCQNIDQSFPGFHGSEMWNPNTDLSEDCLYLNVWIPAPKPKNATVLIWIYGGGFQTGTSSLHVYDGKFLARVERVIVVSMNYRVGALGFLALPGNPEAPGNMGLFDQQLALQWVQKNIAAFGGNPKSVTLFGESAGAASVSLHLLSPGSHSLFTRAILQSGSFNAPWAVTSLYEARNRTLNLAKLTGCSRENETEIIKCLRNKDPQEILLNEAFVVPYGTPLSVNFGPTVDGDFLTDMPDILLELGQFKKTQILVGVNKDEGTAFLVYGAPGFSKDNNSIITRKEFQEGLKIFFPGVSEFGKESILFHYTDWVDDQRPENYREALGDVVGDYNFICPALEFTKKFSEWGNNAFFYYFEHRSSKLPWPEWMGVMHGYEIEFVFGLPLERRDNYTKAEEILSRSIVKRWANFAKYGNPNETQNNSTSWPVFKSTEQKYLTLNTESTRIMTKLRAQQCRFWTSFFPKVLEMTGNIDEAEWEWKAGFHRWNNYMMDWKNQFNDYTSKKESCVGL

| Structure (SMILES) | Time (Rattus norvegicus [2]) [s] | Activity (Rattus norvegicus [3]) | Activity (Rattus norvegicus [4]) [mol/min] | Time (Rattus norvegicus [5]) [s] | Activity (Rattus norvegicus [6]) [mol/min] | pIC50 (Acetylcholinesterase [7]) | Time (Rattus norvegicus [8]) [s] | Activity (Rattus norvegicus [9]) [mol/min] | Ratio IC50 [10] | pIC50 (Cholinesterase [11]) | Time (Rattus norvegicus [12]) [s] | Time (Rattus norvegicus [13]) [s] | Time (Rattus norvegicus [14]) [s] | Activity (Rattus norvegicus [15]) [mol/min] | Activity (Rattus norvegicus [16]) | Time (Rattus norvegicus [17]) [s] | Activity (Rattus norvegicus [18]) [mol/min] | Activity (Rattus norvegicus [19]) | Time (Rattus norvegicus [20]) [s] | Activity (Rattus norvegicus [21]) [mol/min] | also measured |
| --- | --- | --- | --- | --- | --- | --- | --- | --- | --- | --- | --- | --- | --- | --- | --- | --- | --- | --- | --- | --- | --- |
| O=C(N/N=C/c1ccc(O)cc1O)Nc1ccncc1 | 61.83 | Dose-dependent effect | 32.5 | 57.67 | 35.03 | 5.37 | 65.57 | 36.17 | 13.7 | 4.23 | 51 | 42.5 | 49.17 | 37.5 | Non-toxic | 65.17 | 34.83 | Non-toxic | 40.33 | 34.83 | pKi (Cholinesterase [1]): 4.14; pKi (Acetylcholinesterase [22]): 5.45 |
| O=C(NN=C(c1ccccc1)c1ccccc1)Nc1ccncc1 | 56.13 | Dose-dependent effect | 29.17 | 54.17 | 32 | 7.28 | 64.57 | 32.67 | 355 | 4.73 | 46.81 | 40.42 | 43.73 | 33.67 | Non-toxic | 61.83 | 31 | Non-toxic | 37.97 | 30 | pKi (Cholinesterase [23]): 4.77; pKi (Acetylcholinesterase [24]): 7.09 |
| O=C(N/N=C/c1ccccc1O)Nc1ccncc1 | 65 | Dose-dependent effect | 34.67 | 63.67 | 36.83 | 4.49 | 70.17 | 39.33 | 7.56 | 3.61 | 55.21 | 49.12 | 54.19 | 39.17 | Non-toxic | 67.33 | 36.33 | Non-toxic | 48.15 | 37.5 | pKi (Cholinesterase [1]): 3.67; IC50 (Acetylcholinesterase [7]): 33.1 µM; pKi (Acetylcholinesterase [22]): 4.59 |
| COc1cc(/C=N/NC(=O)Nc2ccncc2)ccc1O | 64.5 | Dose-dependent effect | 33.67 | 57.87 | 36.83 | 4.73 | 68.17 | 36.62 | 28.2 | 3.28 | 52 | 46.17 | 49.67 | 39.5 | Non-toxic | 65 | 35.83 | Non-toxic | 40.5 | 35.5 | pKi (Cholinesterase [1]): 3.35; IC50 (Acetylcholinesterase [7]): 19.1 µM; pKi (Acetylcholinesterase [22]): 4.69 |
| C/C(=N\NC(=O)Nc1ccncc1)c1ccc(O)cc1 | 60.5 | Dose-dependent effect | 31.5 | 56.83 | 34.17 | 6.84 | 65.33 | 35.5 | 2.46 | 6.45 | 48.07 | 43.17 | 48.17 | 36.33 | Non-toxic | 64.17 | 34.13 | Non-toxic | 39.5 | 33.83 | pKi (Cholinesterase [23]): 6.20; IC50 (Acetylcholinesterase [7]): 0.148 µM; pKi (Acetylcholinesterase [24]): 6.61 |
